The results in this text go back to PubChem BioAssay.

The source made the active and inactive calls.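 How the source made its calls, unless noted: active means fluorescence slope higher than the sample average by over 3 SD (cut at about -0.22 in these data, passing the limit was not always enough); inactive means the rest.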

One may read the inhibition as the relative decrease from the control value, in per cent.

The nature of assay [1]: inhibitors of TNFa-induced NFkB p65 translocation, primary screen, imaging, HUVEC, MLSMR starter and 10KST1 sets (AID 438;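 active means inhibition above 20% together with a positive visual image hit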;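 further: compound added about 3h40 before a 20 min TNFalpha stimulation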;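 on inhibition: signal is the nuclear over cytoplasmic p65 intensity ratio per well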). The settings on record: HUVEC TNFa-induced p65 nuclear translocation; cell count: measured here: nuclei count (cytotoxicity indicator), at 2.08 µM; inhibition: at 2 µM, stronger effect = higher value, 0% TNFa-plus-vehicle, 100% no-TNFa wells.
Assay [2] in a line: inhibitors of mutant huntingtin aggregation, primary screen, imaging, exon1htt(103Q)mCFP cells, high-content imaging (AID 483;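 active means visual image review flags a hit and inhibition of aggregation exceeds 20%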;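 further: compound exposure lasted 3 days before fixation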;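 on nuclei count: percent of the per-plate median nuclei count of sample wells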). The following applies: exon1htt(103Q)mCFP cell line, aggregate imaging, at 2 µM; inhibition of aggregation: stronger effect = higher value; nuclei count: measured here: cell count, toxicity.
A short description of assay [3]: inhibitors of E-selectin induction by TNFa, primary screen, imaging, HUVEC, immunofluorescence, MLSMR starter and 10KST1 sets (AID 487;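 active means visually confirmed hit in the image check and inhibition above 20%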;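 on inhibition: signal is fraction of cell area covered by stained E-selectin grains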;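 on nuclei count: 100% = median nuclei count of all wells on the same plate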). The settings on record: HUVEC TNFalpha-induced E-selectin immunofluorescence imaging, at 2 µM; inhibition: stronger effect = higher value; nuclei count: measured here: cell number, toxicity.
Assay [4] has as its target Voltage-gated potassium channel subunit beta-2 (Rattus norvegicus) (UniProt P62483). Kind of assay: KvBeta enzyme negative modulators, primary screen, biochemical, NADPH fluorescence (AID 622).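 Further: slope of raw intensity against log time taken from 70 to 1610 s.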 The following applies: recombinant KvBeta, 4-cyanobenzaldehyde reduction, at 10 µM, stronger effect = higher value.
The target is the same in assay [5]. In words: KvBeta positive modulators, primary screen, biochemical, NADPH fluorescence (AID 623;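 active means NADPH fluorescence slope more negative than the mean of all samples by about 3 SD, 99.7% confidence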;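 further: fluorescence intensity change per second fitted from 20 to 320 s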). The following applies: Recombinant KvBeta, NADPH fluorescence decrease slope, 10 min; at 10 µM; stronger effect = lower value.
Assay [6] concerns the target Muscarinic acetylcholine receptor M4 (Homo sapiens) (UniProt P08173). Kind of assay: compounds altering M4/GIRK thallium flux, either direction, primary screen, M4 allosteric agonist project, cell-based, HEK293 M4/GIRK, BTC-AM (AID 625;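 active means fluorescence slope after compound addition differing from the mean of all tested samples at 99.7% confidence, mostly higher but some lower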;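 further: thallium influx through GIRK channels coupled to M4 in HEK293 cells with BTC-AM dye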). The settings on record: at 10 µM, actives lie on both sides. The method, boiled down:
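Material: M4/GIRK1/GIRK2 stable HEK293 cell line. Medium: pH 7.3 thallium assay buffer. Dosing: single compound concentration, 10 µM final. Schedule: 1 h dye loading, 2 min kinetic read. Measured by: kinetic fluorescence with BTC-AM dye. Read-out: post-addition slope, 15–24 s, of baseline-normalized fluorescence. Benchmarks: carbachol and DMSO controls.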

The nature of assay [7]: inhibitors of Sendai virus-induced IRF3 signaling, primary screen, TLR/RLR signaling modifier project, cell-based, Sendai virus stimulus, luciferase, 10K MLSCN set (AID 602276;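 active means inhibition at or above 50% at 10 µM; inactive means inhibition below 50%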;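 further: firefly luciferase from ISG56 promoter only with Renilla not read in this screen; 0% = Sendai virus plus DMSO and 100% = medium plus DMSO without virus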). The following applies: HEK293 RL24 IRF3 luciferase reporter, at 10 µM, stronger effect = higher value. On the technique in general: In a reporter assay the amount or activity of a reporter protein is the signal.

Assay [8] can be described thus: inhibitors of poly I:C-induced TLR3 signaling, primary screen, cell-based, poly I:C stimulus, luciferase, 10K MLSCN set (AID 602277;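 active means inhibition of the reporter signal at or above 50%; inactive means inhibition below 50%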). The settings on record: HEK293-TLR3 RL24 IRF3 luciferase reporter, at 10 µM, stronger effect = higher value.

Voltage-gated potassium channel subunit beta-2 (Rattus norvegicus), sequence (P62483 whole entry, looked up): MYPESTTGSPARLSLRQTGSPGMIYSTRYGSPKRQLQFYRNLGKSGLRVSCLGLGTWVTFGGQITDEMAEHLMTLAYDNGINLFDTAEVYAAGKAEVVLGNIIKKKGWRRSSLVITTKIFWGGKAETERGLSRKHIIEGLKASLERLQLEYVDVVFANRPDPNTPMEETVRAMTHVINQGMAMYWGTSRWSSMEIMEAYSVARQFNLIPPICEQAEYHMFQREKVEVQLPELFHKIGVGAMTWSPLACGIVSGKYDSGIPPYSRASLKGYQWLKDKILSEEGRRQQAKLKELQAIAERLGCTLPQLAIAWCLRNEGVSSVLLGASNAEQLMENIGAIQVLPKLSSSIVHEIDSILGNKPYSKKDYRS
Muscarinic acetylcholine receptor M4 (Homo sapiens), sequence (P08173 whole entry, looked up): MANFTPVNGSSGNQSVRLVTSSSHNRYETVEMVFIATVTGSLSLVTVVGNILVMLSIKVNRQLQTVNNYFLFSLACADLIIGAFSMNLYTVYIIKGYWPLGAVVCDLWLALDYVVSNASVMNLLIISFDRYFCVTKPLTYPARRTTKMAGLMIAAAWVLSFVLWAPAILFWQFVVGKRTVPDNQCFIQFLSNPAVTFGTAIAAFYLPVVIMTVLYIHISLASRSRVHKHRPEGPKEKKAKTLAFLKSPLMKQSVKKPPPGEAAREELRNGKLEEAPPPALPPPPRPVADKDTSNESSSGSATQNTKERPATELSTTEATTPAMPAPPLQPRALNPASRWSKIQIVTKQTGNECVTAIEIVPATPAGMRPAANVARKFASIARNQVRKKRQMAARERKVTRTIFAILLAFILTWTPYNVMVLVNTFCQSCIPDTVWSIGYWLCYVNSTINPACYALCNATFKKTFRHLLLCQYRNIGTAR

Turning to `CCCn1c(N2CCN(CC(=O)Nc3ccc4c(c3)OCCO4)CC2)nc2ccccc21`, the cell count in assay [1] was determined as 411. The inhibition in assay [1] was -11% (inactive); in assay [3] it was -98.9% (inactive); in assay [7], 4.25% (inactive); in assay [8] it was 20.1% (inactive). Besides, in assay [2], the inhibition of aggregation was 1.8% (inactive). For the same compound, the nuclei count in assay [2] came to 103%; in assay [3] it was 74.4%. Moreover, the fluorescence slope in assay [4] was -0.526 (inactive); in assay [6] it was 0.00376 (inactive). In addition, the NADPH fluorescence slope in assay [5] is -0.000207 (inactive).
Turning to `O=C1CNCc2[nH]c3ccccc3c2N1c1ccccc1`, in assay [1], the cell count is 377. Further, the inhibition in assay [1] was 3.9% (inactive); in assay [3], -124% (inactive); in assay [7], 17.2% (inactive); in assay [8], 17.9% (inactive). In addition, in assay [2], the inhibition of aggregation was 9.4% (inactive). For the same compound, the nuclei count came out at 104% in assay [2] and 118% in assay [3]. Besides, the results for the fluorescence slope in assay [4] and in assay [6] were -0.509 (inactive) and 0.00541 (inactive), respectively. Also, the NADPH fluorescence slope in assay [5] is -3.5e-05 (inactive).
As for `Cc1cc(C(=O)CSCc2nnc3n(CCC(C)C)c(=O)c4ccccc4n23)c(C)n1C`, the cell count in assay [1] turned out to be 284. Besides, the inhibition was -11.2% (inactive) in assay [1], -26.1% (inactive) in assay [3], 14.8% (inactive) in assay [7] and 26.1% (inactive) in assay [8]. In addition, the inhibition of aggregation in assay [2] was -1.8% (inactive). In addition, the nuclei count in assay [2] was 94.2%; in assay [3], 88.8%. In addition, the fluorescence slope in assay [4] is -0.558 (inactive); in assay [6], 0.00507 (inactive). The NADPH fluorescence slope in assay [5] is 3.1e-06 (inactive).
Consider `Cc1nc(-c2cnn(-c3ccccc3)c2)c2cc(C)oc2n1`, for which, in assay [1], the cell count worked out at 312. Also, the inhibition in assay [1] was -2.8% (inactive); in assay [3] it was -48.6% (inactive); in assay [7] it was 10.4% (inactive); in assay [8] it was -22.9% (inactive). The inhibition of aggregation in assay [2] was 10.4% (inactive). Besides, the nuclei count in assay [2] came out at 85.8%; in assay [3], 159%. Besides, the values for the fluorescence slope in assay [4] and in assay [6] were -0.572 (inactive) and 0.0027 (inactive), respectively. Also, the NADPH fluorescence slope in assay [5] was 9.5e-07 (inactive).
On to `COC(=O)c1nc2n(n1)C(c1ccc(OC)c(OC)c1)C(C(=O)OC1CCCCC1)=C(C)N2` (stereo not drawn), for which the cell count in assay [1] turned out to be 603. For the same compound, the inhibition in assay [1] is -14.8% (inactive); in assay [3], 26.7% (inactive); in assay [7] it was 4.26% (inactive); in assay [8], 12.6% (inactive). For the same compound, the inhibition of aggregation in assay [2] was -3.4% (inactive). For the same compound, the nuclei count in assay [2] was 99.2%; in assay [3] it was 89.6%. Moreover, the fluorescence slope in assay [4] is -0.315 (inactive); in assay [6] it was 0.00696 (inactive). Also, the NADPH fluorescence slope in assay [5] was -5.5e-05 (inactive).
For `Cc1ccc(SCCC(=O)N(C)C)cc1`, the cell count in assay [1] worked out at 637. Also, the inhibition is -8.6% (inactive) in assay [1], -143% (inactive) in assay [3], -10.8% (inactive) in assay [7] and -52.8% (inactive) in assay [8]. Moreover, the inhibition of aggregation in assay [2] is 10.5% (inactive). Further, the nuclei count came out at 89.8% in assay [2] and 103% in assay [3]. The figures for the fluorescence slope in assay [4] and in assay [6] were -0.459 (inactive) and 0.00561 (inactive), respectively. Moreover, the NADPH fluorescence slope in assay [5] is -2.6e-05 (inactive).
As for `CCOC(=O)C1=C(C)NC(=O)C(C#N)C1c1ccco1` (stereo not drawn), the cell count in assay [1] is 319. Moreover, the inhibition in assay [1] was -1.2% (inactive); in assay [3] it was -59.3% (inactive); in assay [7], 15.7% (inactive); in assay [8], 20.3% (inactive). The inhibition of aggregation in assay [2] is 6.1% (inactive). Further, the values for the nuclei count in assay [2] and in assay [3] were 86.2% and 127%, respectively. For the same compound, the fluorescence slope in assay [4] is -0.39 (inactive); in assay [6] it was 0.00489 (inactive). In addition, in assay [5], the NADPH fluorescence slope was 3.3e-05 (inactive).
For `CC(C)(C)OC(=O)N1CC(O)CC1C(=O)OCC(=O)c1ccc(Cl)cc1` (stereo not drawn), in assay [1], the cell count turned out to be 445. Besides, the inhibition in assay [1] is -7.4% (inactive); in assay [3], -22.9% (inactive); in assay [7], 8.08% (inactive); in assay [8], 19.4% (inactive). Also, the inhibition of aggregation in assay [2] is 22.1% (inactive). Moreover, the nuclei count in assay [2] came out at 105%; in assay [3], 103%. The figures for the fluorescence slope in assay [4] and in assay [6] were -0.316 (inactive) and 0.00558 (inactive), respectively. Besides, the NADPH fluorescence slope in assay [5] is -6e-05 (inactive).
In the case of `COc1ccc(-c2coc3c(CN4CCCCC4)c(O)c(CN4CCCCC4)c(O)c3c2=O)cc1`, in assay [1], the cell count came to 367. For the same compound, the inhibition in assay [1] was -17% (inactive); in assay [3], -63.6% (inactive); in assay [7] it was 5.54% (inactive); in assay [8] it was 32.3% (inactive). Besides, the inhibition of aggregation in assay [2] was 8.6% (inactive). Also, the nuclei count in assay [2] came to 85.4%; in assay [3] it was 103%. The results for the fluorescence slope in assay [4] and in assay [6] were -0.566 (inactive) and 0.00504 (inactive), respectively. Moreover, the NADPH fluorescence slope in assay [5] was -2.2e-05 (inactive).
For `CCN1CCN(Cc2ccc(NC(=O)Nc3ccc(SC)cc3)cc2)CC1`, the cell count in assay [1] was 268. The inhibition in assay [1] is -1.7% (inactive); in assay [3], -52.1% (inactive); in assay [7], -29.9% (inactive); in assay [8], -81.3% (inactive). In addition, in assay [2], the inhibition of aggregation is 16.3% (inactive). The figures for the nuclei count in assay [2] and in assay [3] were 97.3% and 93.5%, respectively. Besides, the fluorescence slope was -0.54 (inactive) in assay [4] and 0.00398 (inactive) in assay [6]. The NADPH fluorescence slope in assay [5] was -3.4e-05 (inactive).
Consider `Cc1ccc(C)c(SCC(=O)Nc2nnc(-c3ccccc3)o2)c1`, for which, in assay [1], the cell count is 395. Moreover, the inhibition was -16.8% (inactive) in assay [1], -16.3% (inactive) in assay [3], 13.5% (inactive) in assay [7] and 19.4% (inactive) in assay [8]. For the same compound, the inhibition of aggregation in assay [2] was -12.6% (inactive). Further, the nuclei count in assay [2] stood at 99.9%; in assay [3], 124%. The fluorescence slope was -0.586 (inactive) in assay [4] and 0.00772 (inactive) in assay [6]. Besides, in assay [5], the NADPH fluorescence slope is -3.2e-05 (inactive).
On to `CCOC(=O)N1CCN(S(=O)(=O)c2ccc(Br)s2)CC1`, for which, in assay [1], the cell count worked out at 350. The inhibition in assay [1] was -8.6% (inactive); in assay [3] it was -27.3% (inactive); in assay [7], 21.3% (inactive); in assay [8], 11.6% (inactive). Moreover, the inhibition of aggregation in assay [2] is -13.3% (inactive). For the same compound, the values for the nuclei count in assay [2] and in assay [3] were 84.3% and 98.6%, respectively. For the same compound, the fluorescence slope was -0.553 (inactive) in assay [4] and 0.00427 (inactive) in assay [6]. Also, in assay [5], the NADPH fluorescence slope was -1.3e-06 (inactive).
In the case of `CCCCCCC(=O)c1c(C)[nH]c(C(=O)OCC)c1C`, in assay [1], the cell count was found to be 310. Besides, the inhibition in assay [1] was -4.2% (inactive); in assay [3], -54.5% (inactive); in assay [7], -13.2% (inactive); in assay [8], -55.3% (inactive). Further, the inhibition of aggregation in assay [2] was 14.4% (inactive). The nuclei count came out at 59.6% in assay [2] and 102% in assay [3]. In addition, the values for the fluorescence slope in assay [4] and in assay [6] were -0.517 (inactive) and 0.00442 (inactive), respectively. Moreover, in assay [5], the NADPH fluorescence slope was -2.8e-05 (inactive).
